TCR CD3 inh = inhibitors of human TCR-CD3 interaction, primary screen, biochemical, fluorescence, TAMRA-labeled TCR probe | inhibition, % at 9.4 µM | 360,000 tested, 0.37% active | AID 651800, 2012;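 note: recombinant mutant TCR 2C K166C tagged with TAMRA read by polarization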
SIAE inh = human SIAE inhibitors, primary screen, biochemical, fluorescence polarization, FP-Rh probe, 1536-well HTS | Sialate O-acetylesterase (Homo sapiens), Q9HAT2 | SIAE FP-Rh probe binding | inhibition, % at 9.66 µM | 370,000 tested, 0.69% active | AID 1053197, 2014;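 active = inhibition above a cutoff: mean of compounds within the control limits plus 3 SD of those, cut at about 17% in these data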
Target sequence (Q9HAT2 whole entry, looked up): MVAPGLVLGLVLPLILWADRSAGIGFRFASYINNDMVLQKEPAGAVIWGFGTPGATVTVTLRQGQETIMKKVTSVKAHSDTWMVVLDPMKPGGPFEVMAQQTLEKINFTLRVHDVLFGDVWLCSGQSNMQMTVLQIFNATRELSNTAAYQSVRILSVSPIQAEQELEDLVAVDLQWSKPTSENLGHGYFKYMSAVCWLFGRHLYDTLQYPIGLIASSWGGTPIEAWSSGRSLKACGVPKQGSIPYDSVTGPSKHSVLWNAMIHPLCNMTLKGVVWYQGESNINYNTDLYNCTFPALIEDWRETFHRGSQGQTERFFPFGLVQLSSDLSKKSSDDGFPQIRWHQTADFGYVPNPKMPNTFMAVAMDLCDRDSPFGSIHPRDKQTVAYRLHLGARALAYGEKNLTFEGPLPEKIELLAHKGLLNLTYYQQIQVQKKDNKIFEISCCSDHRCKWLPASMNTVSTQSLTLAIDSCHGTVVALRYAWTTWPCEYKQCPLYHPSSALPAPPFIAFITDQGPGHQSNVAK
ABHD4 inh = ABHD4 inhibitors, primary screen, biochemical, fluorescence polarization, mouse; inhibition, % at 8.92 µM; purified mABHD4, FP-Rh probe fluorescence polarization; (Lyso)-N-acylphosphatidylethanolamine lipase (Mus musculus), Q8VD66; 370,000 tested, 0.54% active;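 active = inhibition exceeding the mean over every tested compound plus 3 SD, cut at about 30% in these data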
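assay system = mABHD4 protein | compound dosing = single nominal dose of 8.92 µM, 0.89% DMSO final | read-out basis = percent inhibition of probe binding, normalized to plate controls | schedule = Enzyme–compound pre-incubation 45 min, then probe 60 min, both 25 °C | detection = fluorescence polarization, excitation 525 nm, emission 598 nm, BODIPY TMR filters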
HTRA1 inhibitor = HTRA1 serine protease inhibitors, primary screen, biochemical, fluorescence polarization, HTS. Q92743. recombinant HTRA1, FP-rhodamine activity-based probe. AID 504803, 2011. 340,000 tested, 0.5% active. inhibition, % at 5.96 µM; in the data active = inhibition above about 36%
PRMT1 inh = PRMT1 methyltransferase inhibitors, primary screen, biochemical, fluorescence polarization; Protein arginine N-methyltransferase 1 (Homo sapiens), Q99873; recombinant PRMT1, activity-based probe fluorescence polarization; inhibition, % at 2.79 µM; 370,000 tested, 1.3% active; AID 652257, 2013;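 active = inhibition above about 21% made by adding two undisclosed values, limit read from the data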
HTRA1 inh conf = HTRA1 protease inhibitors, retest, confirmation, biochemical, fluorescence polarization | shares compounds with HTRA1 inhibitor | inhibition, % at 5.96 µM | recombinant HTRA1, FP-rhodamine activity-based probe | 1,600 tested, 66% active;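 active = mean inhibition over three repeats above a set limit taken from the earlier primary screen, cut at about 37% in these data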;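 note: inhibitors block probe binding so polarization drops and inhibition rises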
BSA TAMRA ctr = compounds interfering with TAMRA-BSA probe, counter-screen for TCR-CD3 interaction inhibitor project, biochemical, fluorescence, TAMRA-labeled BSA. shares compounds with TCR CD3 inh. TAMRA-labeled BSA probe fluorescence counterscreen. inhibition, % at 9.4 µM. 1,200 tested, 10% active. AID 652035, 2013; in the data active = inhibition above about 23%
TCR-CD3 conf = TCR-CD3 interaction inhibitors, retest, confirmation, biochemical, fluorescence, TAMRA-labeled TCR probe | shares compounds with TCR CD3 inh | TAMRA-labeled TCR probe fluorescence binding assay | inhibition, % at 9.4 µM | 1,200 tested, 48% active
PRMT1 inh conf = PRMT1 methyltransferase inhibitors, confirmation, biochemical, fluorescence polarization, triplicate. AID 687036, 2013. shares compounds with PRMT1 inh. 3,300 tested, 42% active. inhibition, % at 2.79 µM. recombinant His-PRMT1, activity-based probe fluorescence polarization;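 active = mean inhibition across replicates above the hit cutoff derived for the earlier primary screen, cut at about 22% in these data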
mABHD4 conf = ABHD4 inhibitors, retest, confirmation, biochemical, fluorescence polarization, mouse | shares compounds with ABHD4 inh | purified mABHD4, FP-Rh probe fluorescence polarization | 1,800 tested, 55% active | AID 720658, 2013 | inhibition, % at 8.92 µM;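 active = mean inhibition across replicates above the hit cutoff set in the primary screen, cut at about 30% in these data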
SIAE confirm = human SIAE inhibitors, retest, confirmation, biochemical, fluorescence polarization, FP-Rh probe, triplicate. shares compounds with SIAE inh. SIAE FP-Rh activity-based probe. inhibition, % at 9.66 µM. 2,300 tested, 13% active;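 active = mean inhibition of the replicates above the hit cutoff set in the primary screen, cut at about 17% in these data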;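 note: inhibitors lower polarization as more probe stays unbound to SIAE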
Each line names hits and unclear results; the compound was inactive in the other large screens (follow-up assays come after a bar, where shown). This is a sample that favours compounds with a hit; in the whole collection about 2.5% have one here. Cut-off read from the data, not from the text of the source, unless noted: active = inhibition above about 19%; inactive = the rest.

Cc1nc2ccccc2n2c(O)c(CC(=O)O)cc12	SIAE inh 18.1, ABHD4 inh 29.7, HTRA1 inhibitor 54.8, PRMT1 inh 44.0 | HTRA1 inh conf 39.6 | mABHD4 conf 74.0 | SIAE confirm 30.8
O=C(N/N=C/c1cc(Br)cc([N+](=O)[O-])c1O)c1ccc(NC(=O)c2ccc(F)cc2)cc1	TCR CD3 inh 58.3, SIAE inh 52.7, HTRA1 inhibitor 50.8 | HTRA1 inh conf 53.2 | BSA TAMRA ctr inactive | TCR-CD3 conf 50.8 | SIAE confirm inactive
COC(=O)/C(=C/Nc1ccc(O)cc1)[N+](=O)[O-]	TCR CD3 inh 98.8, SIAE inh 25.1, ABHD4 inh 94.4, HTRA1 inhibitor 44.9, PRMT1 inh 47.5 | HTRA1 inh conf inactive | BSA TAMRA ctr inactive | TCR-CD3 conf inactive | mABHD4 conf inactive | SIAE confirm inactive
COC(=O)C[C@H]1CC[C@H]2[C@H](COc3ccc(NC(=O)Nc4ccccc4F)cc3C(=O)N2C)O1	none (no result: TCR CD3 inh, HTRA1 inhibitor)
Oc1cccc(C=Nc2cccc3ccccc23)c1O	SIAE inh 20.2, ABHD4 inh 52.6, HTRA1 inhibitor 70.9, PRMT1 inh 38.3 | HTRA1 inh conf 52.9 | SIAE confirm inactive
CCn1ncc(/C=N/NC(=O)c2cc(Cl)ccc2OC)c1C	none
O=C1NC(=O)/C(=C/c2ccc(N3CCOCC3)o2)N1	none
Cn1c(=O)c(Nc2ccc(O)cc2)c2c3c(cccc31)C(=O)c1ccccc1-2	SIAE inh 25.6, ABHD4 inh 74.4, HTRA1 inhibitor 77.6, PRMT1 inh 105.0 | HTRA1 inh conf 86.5 | PRMT1 inh conf 31.9 | mABHD4 conf 64.6 | SIAE confirm inactive
O=C(CSc1nnc(-c2ccco2)o1)N1c2ccccc2CCc2ccccc21	none
COC(=O)C1CN(Cc2ccccc2)CCS(=O)(=O)N1Cc1cn(Cc2ccc(C)cc2)nn1 (stereo not given)	none (no result: TCR CD3 inh, HTRA1 inhibitor)
CCC(C)CNC(=O)c1oc(=O)c2ccccc2c1-c1ccc(C)cc1 (stereo not given)	none (no result: TCR CD3 inh, HTRA1 inhibitor)
Cc1ccc2[nH]c(O)c(N=NC(N)=S)c2c1	none
COc1ccc(NS(=O)(=O)c2ccc3c(c2)[C@H]2C=CC[C@H]2[C@@H](c2ccc(C(=O)O)cc2)N3)cc1	SIAE inh 28.9, ABHD4 inh 44.1, HTRA1 inhibitor 56.5, PRMT1 inh 38.4 | HTRA1 inh conf 52.8 | PRMT1 inh conf 21.4 | mABHD4 conf 61.0 | SIAE confirm 20.1
COc1ccc(NC(=O)C2Cc3cccc(OC)c3O/C2=N\O)cc1 (stereo not given)	none
O=C(CC1Nc2cccc3cccc(c23)NC1=O)Nc1ccc(F)cc1 (stereo not given)	SIAE inh 24.2, HTRA1 inhibitor 61.1 | HTRA1 inh conf inactive | SIAE confirm inactive
CCCc1nnc(SCC(=O)NC2CC2)n1C	none
Cc1c(-n2c(O)c(C3=c4ccccc4=NC3=O)sc2=O)c(=O)n(-c2ccccc2)n1C	none
